SENP8 block-1 – human SENP8 protease inhibitors, primary screen, biochemical, fluorescence, Nedd8 protein substrate, uHTS. actives 0.64% (n = 360,000). inhibition, % at 20 µM. Sentrin-specific protease 8 (Homo sapiens), Q96LD8. recombinant SENP8; in the data active = inhibition mostly above about 40%, no sharp cut-off; inactive = mostly below about 27%
Target sequence (Q96LD8 whole entry, looked up): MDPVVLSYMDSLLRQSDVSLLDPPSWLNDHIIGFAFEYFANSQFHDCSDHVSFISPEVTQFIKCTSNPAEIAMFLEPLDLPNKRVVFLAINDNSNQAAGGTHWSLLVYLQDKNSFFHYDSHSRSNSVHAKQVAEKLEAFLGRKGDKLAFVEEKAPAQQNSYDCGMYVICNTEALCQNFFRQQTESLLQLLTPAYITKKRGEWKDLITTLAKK
SENP8 block-2 – SENP8 protease inhibitors, primary screen, biochemical, luminescence. actives 1.2% (n = 330,000). inhibition, % at 10 µM. Sentrin-specific protease 8 (Homo sapiens), Q96LD8. purified SENP8, Z-RLRGG-aminoluciferin cleavage; in the data active = inhibition above about 50%
SENP6 inh – SENP6 protease inhibitors, primary screen, biochemical, luminescence, uHTS; Sentrin-specific protease 6 (Homo sapiens), Q9GZR1; Recombinant SENP6 catalytic domain, aminoluciferin luminescence; inhibition, % at 10 µM; actives 1.8% (n = 330,000);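 active = inhibition above about 50% at the single tested dose, limit read from the data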;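 also: plate controls were DMSO wells with enzyme for no effect and DMSO wells lacking enzyme for full effect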
Target sequence (Q9GZR1 628-1112 limits assumed): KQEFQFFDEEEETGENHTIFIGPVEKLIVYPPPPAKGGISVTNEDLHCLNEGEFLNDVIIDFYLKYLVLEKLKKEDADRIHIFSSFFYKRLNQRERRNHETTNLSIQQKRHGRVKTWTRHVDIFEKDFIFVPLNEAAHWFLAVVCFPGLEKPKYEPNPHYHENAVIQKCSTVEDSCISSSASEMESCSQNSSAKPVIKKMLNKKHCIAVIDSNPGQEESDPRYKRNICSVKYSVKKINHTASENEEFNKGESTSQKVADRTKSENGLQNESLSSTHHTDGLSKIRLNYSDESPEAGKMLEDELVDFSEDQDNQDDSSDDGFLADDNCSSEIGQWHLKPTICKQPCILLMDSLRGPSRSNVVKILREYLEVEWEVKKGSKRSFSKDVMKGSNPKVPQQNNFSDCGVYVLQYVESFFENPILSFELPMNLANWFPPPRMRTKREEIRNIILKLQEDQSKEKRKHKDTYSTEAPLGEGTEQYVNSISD
Apaf-1 inh – inhibitors of human Apaf-1 apoptosome, primary screen, biochemical, DEVD-Rh110 fluorescence, uHTS. Apoptotic protease-activating factor 1 (Homo sapiens), O14727. reconstituted apoptosome caspase-3 activity. inhibition, % at 20 µM. actives 0.71% (n = 330,000); active = inhibition of at least 40% at 20 µM;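 also: plate controls were DMSO wells for no effect and DEVD-CHO caspase inhibitor wells for full effect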
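System: reconstituted apoptosome with Apaf-1, cytochrome c, caspase-9, procaspase-3, dATP; Signal: Rh110 fluorescence intensity; Schedule: 30 min compound preincubation, 50 min activation, room temperature; Reagent: cytochrome c trigger plus (Z-DEVD)2-Rh110 caspase-3 substrate.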
SENP7 inh – SENP7 protease inhibitors, primary screen, biochemical, luminescence, uHTS; Sentrin-specific protease 7 (Homo sapiens), Q9BQF6; actives 1.5% (n = 330,000); inhibition, % at 5 µM; recombinant SENP7, Z-RLRGG-aminoluciferin luminescence, 40 min; AID 434973, 2010;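 active = inhibition above about 50% at the single test dose, limit read from the data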;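 also: plate controls were DMSO with enzyme for no effect and no enzyme buffer wells for full effect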
SENP1 inh – human SENP1 catalytic domain inhibitors, primary screen, biochemical, FRET, uHTS | Sentrin-specific protease 1 (Homo sapiens), Q9P0U3 | recombinant SENP1 catalytic domain, CyPet-SUMO1-YPet FRET cleavage | inhibition, % at 10 µM | actives 0.21% (n = 360,000);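 active = inhibition at least 30% at 10 µM, raw YFP signal under a set limit, fluorescence ratio 0.5 to 1.5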;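 also: 0% = enzyme with DMSO and 100% = no enzyme wells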
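Test system: human SENP1 catalytic domain; medium: Tris pH 8 buffer plus EDTA, NaCl, BME, BSA, NP40, catalase; incubation: 50 min reaction at room temperature; technique: FRET, CFP and YFP emission; controls: no-enzyme low control and enzyme-plus-DMSO high control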
SENP1 inh conf – human SENP1 catalytic domain inhibitors, confirmation, biochemical, FRET endpoint, single concentration; shares compounds with SENP1 inh; recombinant SENP1, CyPet-SUMO1-YPet FRET cleavage; inhibition, % at 10 µM; actives 34% (n = 520); AID 651678, 2012; in the data active = inhibition mostly above about 35%, no sharp cut-off; inactive = mostly below about 32%;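 also: 0% = enzyme with DMSO and 100% = no enzyme control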
SENP1 kin conf – human SENP1 catalytic domain inhibitors, confirmation, biochemical, kinetic FRET, single concentration; recombinant SENP1, CyPet-SUMO1-YPet FRET kinetic cleavage; inhibition, % at 10 µM; AID 651690, 2012; shares compounds with SENP1 inh; actives 26% (n = 520); in the data active = inhibition mostly above about 32%, no sharp cut-off; inactive = mostly below about 29%;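 also: 0% = DMSO with enzyme and 100% = no enzyme substrate only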
Starred values were filed as active, the others as inactive; i = inactive; nt = no result given. A selection: hits, their analogues and other compounds. The true share with any hit is near 2.9%.

SMILES | SENP8 block-1 | SENP8 block-2 | SENP6 inh | Apaf-1 inh | SENP7 inh | SENP1 inh | SENP1 inh conf | SENP1 kin conf
O=C(COC(=O)CCc1ccccc1)NCc1ccc2c(c1)OCO2 | 26 | 4 | 10 | 7 | 2 | 32* | -4 | 0
COc1ccc(-c2ccc3c(c2)S(=O)(=O)c2cccc(C(=O)NCc4ccccc4Cl)c2C3=O)cc1OC | 2 | 0 | -14 | -8 | 7 | 58* | 15 | 17
COc1ccc(CCN2C(=O)c3ccccc3C2c2nnnn2Cc2ccccc2)cc1OC (stereo unspecified) | 14 | nt | nt | nt | nt | 2 | nt | nt
Cc1cn([C@H]2C[C@H](O)[C@@H](CCC(=O)NCc3cccc4ccccc34)O2)c(=O)[nH]c1=O | 15 | nt | nt | nt | nt | -1 | nt | nt
O=C(CCCc1nc2ccccc2s1)NC1CCOC1=O (stereo unspecified) | 6 | 4 | -6 | -12 | 4 | -1 | nt | nt
CCC(Oc1ccccc1)C(=O)OCC(=O)Nc1sccc1C(N)=O (stereo unspecified) | -6 | -11 | 5 | 2 | -1 | -24 | nt | nt
Nc1ccc2oc(=O)c(-c3ccccc3)cc2c1 | 18 | 1 | 7 | 14 | 2 | 68* | 17 | 16
O=CNc1ccc2c(c1)Cc1cc([N+](=O)[O-])ccc1-2 | -4 | nt | nt | nt | nt | 48* | 27 | 20
C[C@H]1CN([C@@H](C)CO)S(=O)(=O)c2ccc(Br)cc2O[C@H]1CN(C)C(=O)CCN1CCCCC1 | 4 | nt | nt | nt | nt | -3 | nt | nt
O=C(Nc1ccc(Cl)cc1)c1ccc2c(c1)S(=O)(=O)c1ccccc1C2=O | 21 | 3 | -1 | 0 | 0 | 33* | -22 | -15
Cc1ccc(-c2nc3ncccn3c2NC2CCCCC2)o1 | -57 | -4 | 0 | 8 | -6 | 63* | 54* | 36
CCN(CC)CCNc1ccc(CO)c2oc3cc(Cl)ccc3c(=O)c12 | 35 | nt | nt | nt | nt | 48* | 55* | 35*
CC(C)Cc1csc(NC(=O)c2ccccc2Cl)c1C(=O)O | 11 | 9 | 8 | 21 | 5 | -2 | nt | nt
O=C(N/N=C/c1cc(Br)c(Br)o1)c1cccnc1 | 31 | 9 | 16 | 28 | 6 | 35* | 7 | 3
CCN(CC)c1ccc(/C=N/NC(=O)OC)c(O)c1 | 11 | -5 | -10 | -8 | 0 | -2 | nt | nt
CC(C)C1C(=O)N(Cc2cn(CCC3OCCO3)nn2)CCS(=O)(=O)N1Cc1ccc(-c2ccc(F)cc2)cc1 (stereo unspecified) | 8 | nt | nt | nt | nt | 1 | nt | nt
N#C/C(=C\c1ccc(/C=C(/C#N)c2nn(CCO)c(N)c2C#N)cc1)c1nn(CCO)c(N)c1C#N | -93 | 5 | -11 | -13 | -1 | 38* | 33 | 27
CC1=C(C(N)=O)S(=O)(=O)c2ccccc21 | 9 | 3 | 15 | 0 | 2 | 47* | 47* | 37
C[C@H](NC(=O)C1CCN(S(=O)(=O)c2ccccc2)CC1)C(=O)NCc1cccnc1 | 14 | nt | nt | nt | nt | -1 | nt | nt
CC(C)C(=O)Nc1ccccc1C(=O)N/N=C/c1ccc([N+](=O)[O-])cc1 | 18 | -2 | -2 | 5 | 1 | 1 | nt | nt
CC1(C(=O)NS(=O)(=O)c2ccccc2Cl)CCN1C(=O)C1(c2ccc(Cl)cc2)CCC1 (stereo unspecified) | 22 | nt | nt | nt | nt | 3 | nt | nt
Cc1cccc(C)c1NC(=O)C(c1ccnc2ccccc12)n1c(=O)c(-c2ccco2)nc2ccccc21 (stereo unspecified) | -396 | nt | nt | nt | nt | -42 | nt | nt
COc1ccc(-c2c(-c3cc(OC)cc(OC)c3)n(C)c3ccc(-c4ccc(S(N)(=O)=O)cc4)cc23)cc1 | i | 0 | 4 | -12 | 6 | 4 | nt | nt
CCOc1ccc(NC(=O)/C=C/c2ccccc2)c([N+](=O)[O-])c1 | 32 | -8 | -14 | 0 | 14 | 37* | 15 | 10
Nc1c(Br)cc(Br)c2c1-c1ccc([N+](=O)[O-])cc1C2 | 35 | nt | nt | nt | nt | 24 | nt | nt
SMILES | SENP8 block-1 | SENP8 block-2 | SENP6 inh | Apaf-1 inh | SENP7 inh | SENP1 inh | SENP1 inh conf | SENP1 kin conf
N=c1occ(C(=O)c2cc(F)ccc2O)cc1C(=O)NC1CCCCC1 | -12 | 5 | -7 | 2 | 0 | 30* | 6 | 13
O=C(COC(=O)CN1C(=O)c2ccccc2C1=O)Nc1ccccc1C(F)(F)F | 11 | nt | nt | nt | nt | 4 | nt | nt
COc1ccc(/C=C2\SC(=S)N(CCC(=O)Nc3ccc(C(=O)O)cc3)C2=O)cc1 | 18 | 31 | 13 | -5 | -5 | -23 | nt | nt
COc1ccc(-c2nc3ncccn3c2Nc2ccc3c(c2)OCCO3)cc1 | -2 | -2 | -14 | -4 | 3 | 32* | -11 | 7
CCOC(=O)C(N=Nc1nn[nH]n1)C(C)=O (stereo unspecified) | 7 | nt | nt | nt | nt | 2 | nt | nt
COc1ccc(O)c(/C=N/n2c(-c3ccco3)csc2=Nc2cccnc2)c1 | -42 | -9 | 12 | -3 | -3 | 42* | 29* | 19
CCN(CC)C(=O)Cn1cc(C(=O)C(=O)N2CC=C(c3ccccc3)CC2)c2ccccc21 | 1 | 2 | 11 | 2 | -2 | 65* | 63* | 65*
COc1ccc(C(C[N+](=O)[O-])c2c(C)cc3ccccn23)cc1 (stereo unspecified) | -32 | 37 | -18 | 12 | 5 | -19 | nt | nt
c1cc(Nc2cccc3nccnc23)c2nccnc2c1 | 36 | -38 | -45 | 16 | -17 | 52* | 61* | 41*
CCOC(=O)C1(COCc2ccccc2)CCCCC1=O (stereo unspecified) | 21 | nt | nt | nt | nt | 3 | nt | nt
COC(=O)c1c(NC(=O)c2ccccc2)sc(C(=O)c2ccccc2)c1C | 20 | -2 | 1 | 12 | 3 | 43* | 24* | 34*
CCOc1cccc(CNn2cnnc2)c1OCc1ccccc1Cl | 24 | 11 | 5 | -8 | 3 | 2 | nt | nt
Nc1cccc2c1C(=O)c1ccc(Cl)cc1C2=O | 36 | nt | nt | nt | nt | 30* | 33 | 16
O=C1C(Cl)=C(Nc2ccccc2O)C(=O)N1CCc1ccccc1 | 33 | 4 | 10 | 19 | -1 | 41* | 17 | 15
CCN1C(=O)/C(=C\c2ccncc2)SC1=S | 13 | 5 | -12 | 13 | 5 | 3 | nt | nt
CC1=C(C(=O)N(C(C)C)C(C)C)CC(CC(=O)NCCCCc2ccccc2)C(=O)N1Cc1ccc(F)cc1 (stereo unspecified) | 16 | nt | nt | nt | nt | -1 | nt | nt
